# Screening results (PubChem)
# The list is not random: actives were taken first. Their share in the collection is about 9.6%.
# TNAP inh hi DEA: blocks human TNAP under high phosphate acceptor concentration. inhibition, % at 20 µM. 200,000 compounds, 0.03% hits. P05186. purified TNAP, CDP-star luminescence, 1 M DEA. AID 1135;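 active = over 50% inhibition of tissue-nonspecific alkaline phosphatase at 20 µM in the single-dose screen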;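 also: plate controls were DMSO wells for no effect and EDTA-quenched wells as full inhibition for full effect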
# Target sequence (P05186 whole entry, looked up): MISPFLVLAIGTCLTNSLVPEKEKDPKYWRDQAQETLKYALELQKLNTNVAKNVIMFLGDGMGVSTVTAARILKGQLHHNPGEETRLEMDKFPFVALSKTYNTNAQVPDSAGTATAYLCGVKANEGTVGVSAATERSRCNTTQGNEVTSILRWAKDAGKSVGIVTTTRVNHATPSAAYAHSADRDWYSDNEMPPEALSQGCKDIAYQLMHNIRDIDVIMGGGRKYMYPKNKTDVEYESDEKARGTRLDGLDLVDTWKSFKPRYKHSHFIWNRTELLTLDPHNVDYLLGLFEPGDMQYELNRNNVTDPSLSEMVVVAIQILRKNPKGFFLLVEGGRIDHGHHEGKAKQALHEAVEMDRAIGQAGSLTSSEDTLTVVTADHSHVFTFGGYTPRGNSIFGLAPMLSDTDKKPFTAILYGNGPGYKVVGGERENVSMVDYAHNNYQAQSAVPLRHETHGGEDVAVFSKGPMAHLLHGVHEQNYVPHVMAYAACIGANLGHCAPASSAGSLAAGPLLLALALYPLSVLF
# bCat KO growth: beta-catenin-lacking colon tumor cell growth suppression | HCT116 beta-catenin knockout viability, CellTiter-Glo, 60 h; stronger effect = lower value | viability, % at 10 µM | 140,000 compounds, 1.5% hits;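 active = viability at or under a set limit, the compound median less 4 SD, cut at about 6% in these data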;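 also: 0% = Hyamine 1622 control at 20 µM and 100% = untreated cell control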
# TNAP inh noacc: TNAP (human) inhibition, acceptor-free conditions. purified TNAP, CDP-star luminescence, 30 min. P05186. inhibition, % at 20 µM. 200,000 compounds, 0.26% hits;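 active = tissue-nonspecific alkaline phosphatase inhibition above about 50% at 20 µM in the single-dose screen, limit read from the data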;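 also: 0% = DMSO negative control and 100% = EDTA positive control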
# L major viab: inhibitors of Leishmania major promastigote growth; 200,000 compounds, 9% hits; inhibition, % at 10 µM; AID 1063; Leishmania major promastigotes, resazurin fluorescence viability; in the data active = inhibition above about 50%;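 also: promastigotes grown with compound for 44 hours at 28 °C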
# TNAP act hiacc: activators of human TNAP at high phosphate acceptor concentration. P05186. purified TNAP, CDP-star luminescence, 1 M DEA, 30 min; stronger effect = higher value; 0 = EDTA background, 1 = DMSO-only activity. activation factor at 20 µM. 200,000 tested, under 10 active. AID 1136;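 active = activation factor at least 2 at 20 µM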
#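 Test system – human TNAP · Doses – 20 µM single point · Incubation – 30 min, room temperature · Signal – luminescent substrate turnover signal · Read-out basis – activation factor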
# PTEN del growth: suppresses growth of cells with PTEN deletion; HCT116 PTEN-null viability, CellTiter-Glo, 60 h; stronger effect = lower value; viability, % at 10 µM; 140,000 compounds, 1.2% hits;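 active = viability at or below a set limit, 4 SD under the median of all tested compounds, cut at about 3.7% in these data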;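 also: PTEN knockout HCT116 line with beta catenin targeted HCT116 as companion control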
# Numbers without * were called inactive; . = no result given.
SMILES,TNAP inh hi DEA,bCat KO growth,TNAP inh noacc,L major viab,TNAP act hiacc,PTEN del growth
CN(C(=O)COc1ccccc1C(=O)NCCOc1ccccc1)c1ccccc1,-5,3.5*,-9,21,1,3.5*
Cc1cc(N/N=C\c2ccccc2)nc(-c2ccccc2O)n1,1,71,-25,74*,1,62
COc1ccc(NC(=O)CS(=O)(=O)c2cn(CC(=O)N3CCOCC3)c3ccccc23)cc1,-4,.,-11,-6,1,.
COc1ccc(/C=N/NC(=O)c2cc(C(C)(C)C)[nH]n2)cc1COc1ccc(F)cc1F,-3,.,-48,19,1,.
COc1ccc(O)c(/C=N/Nc2nc(Nc3ccccc3)nc(-n3nc(C)cc3C)n2)c1,2,44,-12,101*,1,28
CC(C)=CCN1CCN(Cc2nc(-c3ccccc3)cs2)CC1CCO (stereo unspecified),-4,.,-7,70*,1,.
N#CC1=C(S)N(c2ccccc2)C(c2ccc(-c3ccccc3Cl)o2)NC1=O (stereo unspecified),-2,72,-7,-4,1,89
O=C(Cn1c(=O)oc2cc(S(=O)(=O)N3CCCC3)ccc21)N1CCN(c2ccccc2)CC1,-8,84,-2,100*,1.1,77
Cc1cc(Oc2ccccc2)nc(OCC#N)n1,1,102,-4,-1,1,104
COc1ccc(NS(=O)(=O)c2ccc3oc(Nc4ccc5c(c4)OCCO5)nc3c2)cc1,-8,87,-13,93*,1.1,73
O=C1C2C3C=CC(C3)C2C(=O)N1c1n[nH]c(-c2cccnc2)n1 (stereo unspecified),-2,93,59*,-14,1,105
O=C(c1cccs1)N(Cc1ccco1)c1nc(-c2ccc(F)cc2)cs1,-4,72,-12,2,1,76
COc1cccc(/C=N/NC(=O)c2ccc(=O)n(C)c2)c1O,1,12,-138,81*,1,10
COCCn1cc(C(=S)N2CCCCC2)c2ccccc21,-8,.,-4,10,1.1,.
Cc1ccccc1S(=O)(=O)c1c(C)cc(C)n(CC(C)C)c1=O,-9,68,3,91*,1.1,74
Cc1ccc(C(=O)/C=C\C(=O)c2ccc(C)cc2)cc1,-4,1.7*,-4,100*,1,1.8*
Cc1cccc(NC(=O)c2cc(NC(=O)c3ccco3)ccc2Cl)n1,4,83,-5,85*,1,77
CCCOC(=O)c1ccc(NC(=O)CSC2=Nc3ccccc3C3CC=NN23)cc1 (stereo unspecified),-4,84,-12,98*,1,90
Cc1ccc(-c2nnn3c2nc(Cl)c2ccccc23)cc1,-4,.,-16,48,1,.
Cc1ccccc1-n1c(SCC(=O)N2CCC(C(=O)O)CC2)nnc1-c1ccncc1,-1,.,-5,0,1,.
COc1ccc(-c2csc(-c3cc4ccccc4oc3=N)n2)cc1,0,90,0,1,1,90
CCSc1nc2[nH]ncc2c(=O)[nH]1,-7,89,-6,-4,1.1,98
Cc1ccc(N2CCN(c3ccc(C)cc3)C2c2cccnc2)cc1,-9,72,2,86*,1.1,79
CC(=O)Nc1ccc(Sc2ncnc3scc(-c4ccccc4)c23)cc1,3,87,2,1,1,80
c1cnc2c(C3NCCc4c3[nH]c3ccccc43)cccc2c1 (stereo unspecified),-1,.,-3,0,1,.
SMILES,TNAP inh hi DEA,bCat KO growth,TNAP inh noacc,L major viab,TNAP act hiacc,PTEN del growth
Cc1cc(C)c2c(N)c3ccccc3nc2n1,-8,2.9*,-2,101*,1.1,3.2*
CNc1nc(C)c(C(=O)c2ccc(Cl)cc2)s1,-1,103,-5,1,1,86
Cn1c(C(=O)OC(C(=O)NC2CCCCC2)c2cccnc2)cc2sccc21 (stereo unspecified),-1,101,-6,97*,1,92
CCc1cc2ccc(C)cc2nc1SCC(=O)N1CCN(C(=O)c2ccco2)CC1,-4,72,-4,13,1,78
O=C(NC1CCCCC1)N1CCC(c2nc(-c3ccc(S(=O)(=O)N4CCCC4)cc3)no2)CC1,-3,62,-10,75*,1,50
CCN(CC)C(=S)SCC(=O)c1ccc(F)cc1,2,62,52*,78*,1,61
O=C(N/N=C/c1ccc([N+](=O)[O-])s1)c1cccc(Br)c1,18,7,1,100*,0.8,4
Cc1cc(C)nc(N(C#N)CCOc2ccc(Cl)cc2)n1,-8,91,-8,-2,1.1,99
O=S(=O)(Nc1nc2ccccc2nc1-[n+]1ccccc1)c1ccc(Cl)cc1,-1,89,-9,56*,1,94
O=C(COC(=O)C1CCCCC1)Nc1cc([N+](=O)[O-])ccc1F,-6,.,-10,5,1.1,.
COc1ccc(-c2cc(-c3cc(OC)ccc3O)[nH]n2)cc1,-5,21,-54,91*,1,36
O=S(=O)(c1ccccc1)N1CCN=C1SCc1ccc(Cl)cc1,-4,.,-6,100*,1,.
O=C(COC(=O)c1ccccc1)Nc1cccc(S(=O)(=O)NC2=NCCCCC2)c1,-4,94,-5,-3,1,101
COC(=O)c1ccccc1NC(=O)c1cn(-c2ccc(C)c(C)c2)c(=O)c2ccccc12,-9,60,-11,41,1.1,58
COc1ccc2nc(SCC(=O)Nc3ccc4c(c3)OCCO4)[nH]c2c1,1,94,-11,-1,1,93
COc1ccc(CN2CCN(C(=O)C3CCC(CNS(=O)(=O)c4ccc(C)cc4)CC3)CC2)c(OC)c1OC (stereo unspecified),-6,.,-10,7,1.1,.
COc1ccc(C(CC(=O)NCc2ccccc2)Sc2n[nH]c(-c3ccc(Cl)cc3)n2)cc1 (stereo unspecified),1,92,4,52*,1,95
O=C(NC(Nc1ncc(S(=O)(=O)c2ccc([N+](=O)[O-])cc2)s1)(C(F)(F)F)C(F)(F)F)c1ccc(Cl)cc1,-5,2.6*,-1,10,1.1,3.1*
CCCC(Oc1ccc(Br)cc1)c1nc2c3cc(OC)c(OC)cc3nc(=S)n2[nH]1 (stereo unspecified),-3,.,-16,97*,1,.
COc1ccc(NC(=O)c2cc3c(s2)CCC(C)C3)cc1S(=O)(=O)N1CCOCC1 (stereo unspecified),-4,15,4,24,1,16
CC(C)Sc1nsc2nc(=O)c(/C=C3\C=Nc4ccccc43)c(N)n12,31,.,62*,15,0.7,.
COc1cc2nc(NC(=O)c3ccc(Cl)cc3)[nH]c(=O)c2cc1OC,4,91,-15,60*,1,97
O=C(Nc1cccc(S(=O)(=O)N2CCCCC2)c1)c1ccc([N+](=O)[O-])o1,-3,.,-21,100*,1,.
